Screening results: PubChem, The Scripps Research Institute Molecular Screening Center
5HT1a ag: agonists of human 5-HT1a serotonin receptor; P08908; activation, % at 10 µM; AID 567; CHO 5-HT1a Ga15 NFAT-bla reporter, FRET ratio; 0% basal, 100% maximal reference agonist; 65,000 tested, 0.56% active;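 active = activation above the screen-wide mean activation plus 3 SD, cut at about 19% in these data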
S1P1 ag-PAM: agonists and agonism potentiators of human S1P1 receptor; P21453; S1P1 CRE-bla cells, forskolin, beta-lactamase FRET, potentiator mode; S1P1 agonist co-added at EC20, 2 nM; 100% = saturating reference agonist, 0% = basal; activation, % at 9.5 µM; 56,000 tested, 0.57% active; AID 449;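 active = activation above a cutoff set at the mean activation of all tested compounds plus 3 SD, cut at about 54% in these data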;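 note: forskolin at 4 µM as EC80 and the EC20 agonist is SEW2871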
HTR1E antagonist: 5-HT1E (human) receptor antagonism. P28566. CHO 5-HT1E Ga15 NFAT-bla reporter, FRET, antagonist. inhibition, % at 6 µM. 65,000 tested, 0.99% active. AID 571;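 active = inhibition above a set limit, the mean inhibition across every tested compound plus 3 SD, cut at about 29% in these data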;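 note: signal is the 460 over 535 nm emission ratio of beta-lactamase substrate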
Target sequence (P28566 whole entry, looked up): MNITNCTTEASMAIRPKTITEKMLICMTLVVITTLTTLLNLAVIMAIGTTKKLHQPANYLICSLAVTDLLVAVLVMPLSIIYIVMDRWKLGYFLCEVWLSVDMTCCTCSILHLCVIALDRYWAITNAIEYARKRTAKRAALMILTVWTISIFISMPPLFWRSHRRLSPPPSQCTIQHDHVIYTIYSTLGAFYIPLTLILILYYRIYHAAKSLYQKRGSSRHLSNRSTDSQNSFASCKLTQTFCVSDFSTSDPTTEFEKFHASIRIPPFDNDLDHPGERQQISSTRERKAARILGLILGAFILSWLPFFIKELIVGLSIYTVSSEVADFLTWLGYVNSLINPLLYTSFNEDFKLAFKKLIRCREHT
5-HT1A blocker: blocks the human serotonin 5-HT1a receptor. AID 612. inhibition, % at 10 µM. P08908. CHO 5-HT1a Ga15 NFAT-bla reporter, antagonist mode. 62,000 tested, 0.68% active;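 active = inhibition above the mean of all tested compounds plus 3 SD, cut at about 43% in these data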;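 note: receptor stimulated by 5-CT agonist at 100 nM near EC80; beta-lactamase reporter measured by ratiometric fluorescence of a cleavable substrate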
HTR1E agonist: activates the human 5-HT1E serotonin receptor | CHO 5-HT1E Ga15 NFAT-bla reporter, FRET; 0% DMSO wells, 100% control agonist wells | activation, % at 6 µM | 65,000 tested, 0.69% active | AID 574;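 active = activation above a set limit, the screen-wide mean activation plus 3 SD, cut at about 8.5% in these data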
S1P3 agonist: activates the human S1P3 receptor | Q99500 | S1P3 NFAT-BLA reporter cells, agonism, FRET ratio; relative to 1 µM S1P, basal subtracted | activation, % at 4.5 µM | 60,000 tested, 0.1% active;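 active = activation above the screen-wide mean plus 3 SD, cut at about 4.5% in these data, passing the limit was not always enough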
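material = human S1P3 NFAT-BLA reporter CHO cells | schedule = 4 h compound at 37 °C, 2 h substrate at RT | measured by = fluorescent BLA substrate, ex 405 nm, em 460/535 nm ratio | controls = 1 µM S1P reference | replication = primary once, confirmation triplicate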
Large screens that a line does not name were inactive. This is a sample that favours compounds with a hit; in the whole collection about 3% have one here.

Cn1c(-c2ccccc2)cc2c3no[n+]([O-])c3ccc21	HTR1E antagonist 34, 5-HT1A blocker 44
c1csc(-c2noc(COc3ccc4c(c3)CCCC4)n2)c1	none
CCCn1c2ccccc2c2nnc(SCC(=O)OC)nc21	HTR1E antagonist 30
Cc1cc(C(=O)OCC(=O)NCc2ccco2)c(C)n1-c1ccc(F)cc1	HTR1E antagonist 37.4
COc1ccccc1Oc1cc(C#N)c(C#N)cc1-n1nnc2ccccc21	5-HT1A blocker 49, S1P3 agonist 20
CCCOC(=O)C1C2C=C[C@]3(CN(CCc4ccccc4)C(=O)[C@H]13)O2 (some centres not stated)	none
Cc1ccc(-n2nc3c([n+]2[O-])CCc2c-3no[n+]2[O-])cc1	HTR1E antagonist 74, 5-HT1A blocker 73
OC1(c2cccc(C(F)(F)F)c2)CCN(c2ncnc3c2[nH]c2ccc(F)cc23)CC1	S1P1 ag-PAM 100, HTR1E antagonist 35
O=C(Nc1nc2c(s1)CCCC2)c1cc2n(n1)C(C(F)(F)F)CC(C1CC1)N2 (configuration not stated)	S1P1 ag-PAM 106.8
Cc1cccc(N2CC34C=CC(O3)C(C(=O)O)C4C2=O)c1 (configuration not stated)	none
CCOC(=O)CSc1n[nH]c(-c2ccco2)n1	none
COc1ccc(NC(=O)CN(c2ccc(C)cc2)S(=O)(=O)c2c(C)nn(C)c2C)cc1OC	none
CSc1nc2ccc(NC(=O)C3CCCO3)cc2s1 (configuration not stated)	HTR1E agonist 52.3
CCOC(=O)N1CCN(C(=O)Nc2ccc(Cl)cc2Cl)CC1	none (no result: S1P1 ag-PAM, S1P3 agonist)
COCc1cc(CN2CCCC2)c(O)c2ncccc12	none
COC(=O)c1ccccc1NC(=O)CSc1nc(O)cc(=O)n1C1CCCC1	none
c1ccc(N2CCN(c3ncnc4c3oc3ccccc34)CC2)cc1	S1P1 ag-PAM 60.6
CCCCCCC(=O)c1c(C)[nH]c(C(=O)OCC)c1C	HTR1E antagonist 36
COc1cc2c(cc1OC)CN(C(=O)c1ccc(OC)c(S(=O)(=O)N3CCOCC3)c1)CC2	none
CC(=O)NC1C(=O)N(CCc2ccccc2)c2ccccc21 (configuration not stated)	HTR1E agonist 14
CCn1nc(C(=O)OCc2c(C)noc2C)c2ccccc2c1=O	HTR1E antagonist 29
c1ccc(-c2cc3c(ccc4nonc43)nn2)cc1	none
Nc1nnnn1/N=C/C=C/c1ccccc1	none
Cc1noc(C)c1CSc1nc2[nH]ncc2c(=O)n1-c1ccccc1	HTR1E antagonist 52 (no result: S1P1 ag-PAM)
COc1cccc(NC(=O)CSc2nc3c(c(-c4ccco4)c2C#N)CCCC3)c1	none
Cc1noc(NS(=O)(=O)c2ccc(N/C=C/C(=O)c3cccnc3)cc2)c1C	none
Cn1cc(CN2CCN(c3ccccc3)CC2)c2ccccc21	HTR1E agonist 12 (no result: S1P1 ag-PAM, S1P3 agonist)
COc1cc2c(cc1OC)CN(C(=O)COc1ccc(C#N)cc1)CC2	none
COc1ccc(N2CCN(CC(O)c3c[nH]c4ccc(OC)cc34)CC2C)cc1 (configuration not stated)	5HT1a ag 23
O=C(C1CCC(=O)N1Cc1ccccc1Cl)N1CCN(c2ccc(F)cc2)CC1 (configuration not stated)	none
CSc1cccc(NC(=O)COc2ccccc2)c1	none (no result: S1P1 ag-PAM)
CN(c1cc(=O)n2ccccc2n1)C1CCCCC1	5HT1a ag 30
COCCNC(=O)CN(C(=O)Cn1nnc2ccccc21)c1ccccc1	none
Nc1nnnn1/N=C/C(Br)=C/c1ccccc1	HTR1E antagonist 48, 5-HT1A blocker 85
CCN(CC)c1ccc(-c2nn3c(-c4n[nH]c5c4CCC5)nnc3s2)cc1	HTR1E antagonist 70, 5-HT1A blocker 56
CCOC(=O)CCCCC(=O)NC(CO)C(=O)NC (configuration not stated)	none (no result: 5-HT1A blocker)
CCCc1nc2oc3c(NCc4ccccn4)ncnc3c2c2c1COC(C)(C)C2	none
Cc1ccc(OCCn2c(C)c(/C=N/n3cnnc3)c3ccccc32)cc1	HTR1E antagonist 44
Clc1ccc(C2=Nn3c(nnc3-c3n[nH]c4c3CCC4)SC2)cc1	none
CC(=O)N1CCc2ccc(C(=O)CN3CCN(c4cccc(C)c4C)CC3)cc21	HTR1E agonist 46
CCn1nnc(-c2ccccc2NS(=O)(=O)c2ccc(C(=O)OC)cc2)n1	HTR1E antagonist 33.9
CC1=C(C#N)C(NC(=O)c2ccco2)(C(F)(F)F)C(=O)N1 (configuration not stated)	HTR1E agonist 12
Cc1cc(NC(=O)CN2CCN(c3ccccc3O)CC2)no1	none (no result: S1P1 ag-PAM, S1P3 agonist)
COc1cc(C2C(C#N)=C(C)NC3=C2C(=O)c2ccccc23)cc(OC)c1OC (configuration not stated)	HTR1E antagonist 82.3, 5-HT1A blocker 63.1
CCN(CCCNC(=O)COc1cc(=O)n(C)c2ccccc12)c1cccc(C)c1	HTR1E agonist 23.9
Clc1ccc(-n2nnnc2-c2ccccc2)cc1Cl	none
O=C(c1noc2c1CCCC2)N1CCN(C(c2ccccc2)c2ccccc2)CC1	none
COC(=O)c1ccccc1NC(=O)CSc1nc(-c2ccco2)cc(C(F)(F)F)n1	HTR1E antagonist 50.1
N#Cc1nc(-c2ccc(OCc3ccccc3)cc2)oc1NCc1cccnc1	S1P1 ag-PAM 60
COC(=O)c1cc2sccc2n1CC(=O)N1CCCc2ccccc21	none
CCOC(=O)c1[nH]c2ccccc2c1NC(=O)CC	none
COc1ccccc1CN1CCN(C(CC(C)C)c2nnnn2Cc2cccs2)CC1 (configuration not stated)	none
C=CCOc1cccc(C2C(C(=O)c3ccco3)=C(O)C(=O)N2CCN(CC)CC)c1 (configuration not stated)	5HT1a ag 20.4
COC(=O)C1=C(Cn2cnc3ccccc32)NC(=O)NC1c1cc(C)ccc1C (configuration not stated)	5HT1a ag 22 (no result: S1P1 ag-PAM)
CCn1c2ccccc2c2cc(Nc3cc(C)nc4ncnn34)ccc21	HTR1E antagonist 70, 5-HT1A blocker 72
COc1cc(C2=NOC(C(=O)NCc3ccc(F)cc3)C2)cc(OC)c1OC (configuration not stated)	HTR1E antagonist 70, 5-HT1A blocker 56
O=S(=O)(c1ccccc1)N1CCN(C2CCCCCCC2)CC1	HTR1E agonist 33 (no result: S1P1 ag-PAM)
N#CC1=C2SCC(O)(c3ccccc3)N2C(=O)CC1c1cccs1 (configuration not stated)	HTR1E antagonist 34
CCn1c(CCNC(=O)c2cccs2)nnc1SCC(=O)c1ccc(OC)cc1	none (no result: S1P1 ag-PAM)
Cc1cc(C(=O)CSc2nnc(-c3ccco3)o2)c(C)n1CC1COc2ccccc2O1 (configuration not stated)	5HT1a ag 30
Cc1ccc(Nc2cc(C)nn2-c2nc(C)cc(C)n2)cc1	none
Cc1cc(C2=CC(C)(c3cc(C)oc3C)Nc3nc(C(F)(F)F)nn32)c(C)o1 (configuration not stated)	5-HT1A blocker 60
COCCCNC(=O)CS(=O)Cc1nc(-c2cccc(OC)c2)oc1C (configuration not stated)	HTR1E agonist 8.9
